Assay results from ChEMBL document CHEMBL1165943, “Design and synthesis of new anticancer pyrimidines with multiple-kinase inhibitory effect” (Bioorg Med Chem, 2010).

Tests used:
[1] = test system: BT-549; experiment: Growth inhibition of human BT549 cells after 48 hrs by sulforhodamine B assay; type: functional, cell-based; details: BT-549, 48 h; for CC50: read-out: LC50 (the source's name)
Method in brief: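 Five-dose SRB assay. Cells in RPMI 1640 with 5% FBS and 2 mM L-glutamine were seeded at 5,000–40,000 cells/well, with a TCA-fixed time-zero plate (Tz) taken at 24 h. Compound stocks were in DMSO, serially diluted 10-fold or ½-log to five concentrations, and incubated 48 h at 37 °C. Plates were stained with SRB and read at 515 nm. IC₅₀ was taken where [(Ti−Tz)/(C−Tz)]×100 = 50.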

[2] = test system: K562; experiment: Cytotoxicity against human K562 cells assessed as cell growth at 0.001 uM after 48 hrs by sulforhodamine B assay; type: functional; details: K562, 48 h, read-out: Activity
[3] = test system: A549; experiment: Cytotoxicity against human A549 cells assessed as cell growth at 100 nM after 48 hrs by sulforhodamine B assay; type: functional; details: A549, 48 h, read-out: Activity
Method in brief: (§1)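 Cells grown in RPMI 1640 with 5% FBS and 2 mM L-glutamine, seeded at 5,000–40,000 cells/well by doubling time. Time-zero plates TCA-fixed after 24 h. Five concentrations (10-fold or half-log dilutions from DMSO stock) added; 48 h at 37 °C, 5% CO2. Cold TCA fixation (final 10%, 60 min, 4 °C), 0.4% SRB stain, dye solubilized in 10 mM trizma base, A515.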

[4] = test system: HOP-62; experiment: Cytotoxicity against human HOP62 cells assessed as cell growth at 100 nM after 48 hrs by sulforhodamine B assay; type: functional; details: HOP-62, 48 h, read-out: Activity
[5] = test system: KM12; experiment: Cytotoxicity against human KM12 cells assessed as cell growth at 100 nM after 48 hrs by sulforhodamine B assay; type: functional; details: KM12, 48 h, read-out: Activity
[6] = test system: SK-OV-3; experiment: Cytotoxicity against human SKOV3 cells assessed as cell growth at 100 nM after 48 hrs by sulforhodamine B assay; type: functional; details: SK-OV-3, 48 h, read-out: Activity
[7] = test system: ACHN; experiment: Cytotoxicity against human ACHN cells assessed as cell growth at 100 nM after 48 hrs by sulforhodamine B assay; type: functional; details: read-out: Activity; method in brief: as §1
[8] = test system: HCT-116; experiment: Cytotoxicity against human HCT116 cells assessed as cell growth at 10 uM after 48 hrs by sulforhodamine B assay; type: functional; details: HCT-116, 48 h, read-out: Activity
[9] = test system: U-251; experiment: Cytotoxicity against human U251 cells assessed as cell growth at 10 uM after 48 hrs by sulforhodamine B assay; type: functional; details: U-251, 48 h, read-out: Activity
[10] = test system: DU-145; experiment: Cytotoxicity against human DU145 cells assessed as cell growth at 100 nM after 48 hrs by sulforhodamine B assay; type: functional; details: DU-145, 48 h, read-out: Activity
[11] = test system: OVCAR-3; experiment: Cytotoxicity against human OVCAR-3 cells assessed as cell growth at 10 uM after 48 hrs by sulforhodamine B assay; type: functional; details: OVCAR-3, 48 h, read-out: Activity
[12] = test system: SK-OV-3; experiment: Cytotoxicity against human SKOV3 cells assessed as cell growth at 10 uM after 48 hrs by sulforhodamine B assay; type: functional; details: SK-OV-3, 48 h, read-out: Activity
[13] = test system: CAKI-1; experiment: Cytotoxicity against human Caki1 cells assessed as cell growth at 10 uM after 48 hrs by sulforhodamine B assay; type: functional; details: CAKI-1, 48 h, read-out: Activity; method in brief: as §1
[14] = Cytotoxicity against human Hs 578T cells assessed as cell growth at 10 uM after 48 hrs by sulforhodamine B assay; type: functional; details: read-out: Activity
[15] = test system: NCI-H522; experiment: Cytotoxicity against human NCI-H522 cells assessed as cell growth at 1 uM after 48 hrs by sulforhodamine B assay; type: functional; details: NCI-H522, 48 h, read-out: Activity
[16] = test system: SF-268; experiment: Cytotoxicity against human SF268 cells assessed as cell growth at 1 uM after 48 hrs by sulforhodamine B assay; type: functional; details: SF-268, 48 h, read-out: Activity
[17] = test system: SF-295; experiment: Cytotoxicity against human SF295 cells assessed as cell growth at 1 uM after 48 hrs by sulforhodamine B assay; type: functional; details: SF-295, 48 h, read-out: Activity
[18] = test system: NCI/ADR-RES; experiment: Cytotoxicity against human NCI/ADR-RES cells assessed as cell growth at 0.01 uM after 48 hrs by sulforhodamine B assay; type: functional; details: read-out: Activity
[19] = test system: SN12C; experiment: Cytotoxicity against human SN12C cells assessed as cell growth at 0.01 uM after 48 hrs by sulforhodamine B assay; type: functional; details: read-out: Activity
[20] = test system: BT-549; experiment: Cytotoxicity against human BT549 cells assessed as cell growth at 0.01 uM after 48 hrs by sulforhodamine B assay; type: functional; details: BT-549, 48 h, read-out: Activity; method in brief: as §1
[21] = test system: SK-MEL-5; experiment: Cytotoxicity against human SK-MEL-5 cells assessed as cell growth at 1 uM after 48 hrs by sulforhodamine B assay; type: functional; details: SK-MEL-5, 48 h, read-out: Activity
[22] = test system: UACC-257; experiment: Cytotoxicity against human UACC257 cells assessed as cell growth at 1 uM after 48 hrs by sulforhodamine B assay; type: functional; details: UACC-257, 48 h, read-out: Activity
[23] = test system: HL-60(TB); experiment: Growth inhibition of human HL-60(TB) cells after 48 hrs by sulforhodamine B assay; type: functional, cell-based; details: HL-60, 48 h; for CC50: read-out: LC50 (the source's name)
Method in brief: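 HL-60(TB) suspension cells in RPMI 1640 with 5% FBS receive five 10-fold or ½log drug dilutions from DMSO stock for 48 h at 37 °C, 5% CO2. Settled cells are TCA-fixed, SRB-stained and read at 515 nm against a time-zero plate. […] is solved from [(Ti−Tz)/(C−Tz)]×100 = 50.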

[24] = test system: OVCAR-5; experiment: Cytotoxicity against human OVCAR5 cells assessed as cell growth at 1 uM after 48 hrs by sulforhodamine B assay; type: functional; details: OVCAR-5, 48 h, read-out: Activity
[25] = test system: SN12C; experiment: Cytotoxicity against human SN12C cells assessed as cell growth at 1 uM after 48 hrs by sulforhodamine B assay; type: functional; details: read-out: Activity
[26] = test system: DU-145; experiment: Cytotoxicity against human DU145 cells assessed as cell growth at 1 uM after 48 hrs by sulforhodamine B assay; type: functional; details: DU-145, 48 h, read-out: Activity
[27] = test system: NCI-H460; experiment: Growth inhibition of human NCI-H460 cells after 48 hrs by sulforhodamine B assay; type: functional, cell-based; details: NCI-H460, 48 h; for CC50: read-out: LC50 (the source's name)
Method in brief: (§2)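 Cells grown in RPMI 1640 with 5% FBS and 2 mM L-glutamine, seeded at 5,000–40,000 cells/well according to doubling time. After 24 h, time-zero plates are TCA-fixed. Five concentrations (10-fold or ½log dilutions, DMSO stocks) are applied for 48 h at 37 °C, 5% CO₂. Cells are TCA-fixed, SRB-stained and read at 515 nm. IC₅₀ is taken from [(Ti−Tz)/(C−Tz)]×100 = 50.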

[28] = test system: HCT-116; experiment: Growth inhibition of human HCT116 cells after 48 hrs by sulforhodamine B assay; type: functional, cell-based; details: HCT-116, 48 h; for CC50: read-out: LC50 (the source's name); method in brief: as §2

Row | Structure (SMILES) | TGI [1] [µM] | CC50 [1] [µM] | growth at 0.001 µM [2] [%] | growth at 0.1 µM [3] [%] | growth at 0.1 µM [4] [%] | growth at 0.1 µM [5] [%] | growth at 0.1 µM [6] [%] | growth at 0.1 µM [7] [%] | growth at 10 µM [8] [%] | growth at 10 µM [9] [%] | growth at 0.1 µM [10] [%] | growth at 10 µM [11] [%] | growth at 10 µM [12] [%] | growth at 10 µM [13] [%] | growth at 10 µM [14] [%] | growth at 1 µM [15] [%] | growth at 1 µM [16] [%] | growth at 1 µM [17] [%] | growth at 0.01 µM [18] [%] | growth at 0.01 µM [19] [%] | also measured
1 | CC(=O)Nc1cccc(-c2ccc(-c3ccnc(NC(=O)Nc4cc(C(F)(F)F)cc(C(F)(F)F)c4)n3)cn2)c1.Cl | 20.4 | 46.3 | 93 | 58 | 100 | 92 | 94 | 93 | 100 | -96 | 102 | 100 | -63 | -36 | 18 | -22 | 31 | -15 | 94 | 96 | GI50 [1]: 7.07 µM; IC50 [1]: 7.07 µM; growth at 0.01 µM [20]: 91%; growth at 1 µM [21]: 100%; growth at 1 µM [22]: -45%; GI50 [23]: 3.78 µM; IC50 [23]: 3.78 µM; TGI [23]: 96.1 µM; CC50 [23]: > 100 µM; growth at 1 µM [24]: 62%; growth at 1 µM [25]: 49%; growth at 1 µM [26]: 38%; GI50 [27]: 2.06 µM; IC50 [27]: 2.06 µM; TGI [27]: 7.07 µM; CC50 [27]: 59.7 µM; GI50 [28]: 1.6 µM; IC50 [28]: 1.6 µM; TGI [28]: 4.71 µM; CC50 [28]: 17.1 µM
2 | CC(=O)c1ccccc1-c1ccc(-c2ccnc(NC(=O)Nc3cc(N4CCOCC4)cc(C(F)(F)F)c3)n2)cn1 | > 100 | > 100 | 81 | 92 | 100 | 89 | 118 | 91 | 66 | 39 | 77 | 51 | 41 | 86 | 13 | 90 | 60 | 48 | 98 | 88 | growth at 0.01 µM [20]: 91%; growth at 1 µM [21]: 33%; growth at 1 µM [22]: 66%; GI50 [23]: > 100 µM; IC50 [23]: > 100 µM; TGI [23]: > 100 µM; CC50 [23]: > 100 µM; growth at 1 µM [24]: 96%; growth at 1 µM [25]: 64%; growth at 1 µM [26]: 19%; GI50 [27]: > 100 µM; IC50 [27]: > 100 µM; TGI [27]: > 100 µM; CC50 [27]: > 100 µM; GI50 [28]: > 100 µM; IC50 [28]: > 100 µM; TGI [28]: > 100 µM; CC50 [28]: > 100 µM
